High-throughput results as filed in PubChem BioAssay.
UBC13 inh – human UBC13 polyubiquitination inhibition | P61088 | 330,000 tested, 0.47% active | UBC13 polyubiquitin chain formation, TR-FRET | inhibition, % at 20 µM | AID 485273; in the data active = inhibition above about 45%, passing the limit was not always enough
Target sequence (P61088 whole entry, looked up): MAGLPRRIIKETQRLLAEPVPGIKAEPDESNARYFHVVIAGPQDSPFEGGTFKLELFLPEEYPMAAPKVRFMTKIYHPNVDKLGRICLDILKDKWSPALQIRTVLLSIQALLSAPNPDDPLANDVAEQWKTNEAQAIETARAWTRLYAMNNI
TMEM16A act – mouse TMEM16A channel activation, primary screen. Q8BHY3. 340,000 tested, 0.3% active. HEK293 TMEM16A/YFP-H148Q/I152L, iodide quench fluorescence; active compounds read low. B-score at 10 µM;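 active = fluorescence-ratio B-score plate-corrected deviation score at least 3 library SD below zero, with starting fluorescence score within 5 deviations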;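 note: channel opened by trigger with iodide after compound preincubation; score built on the fluorescence ratio of max minus min over baseline; more negative score means more quench and so TMEM16A activation or potentiation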
TMEM16A inh – blocks the mouse calcium-activated chloride channel TMEM16A; Q8BHY3; HEK293 TMEM16A/YFP iodide influx fluorescence, ionomycin; normalized B-score (activity score, 25-100; higher = stronger inhibition) at 10 µM; 310,000 tested, 1.2% active; AID 588511;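 active = ratio plate-corrected score three or more library SD toward inhibition, starting fluorescence score within five deviations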;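 note: score derived from kinetic fluorescence span divided by baseline fluorescence per well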
Apaf1 inhib – inhibitors of human Apaf-1 apoptosome. O14727. reconstituted apoptosome caspase-3 activity, DEVD-Rh110 fluorescence. inhibition, % at 20 µM. 330,000 tested, 0.71% active. AID 489030; active = inhibition of at least 40% at 20 µM;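 note: plate controls were DMSO wells for no effect and DEVD-CHO caspase inhibitor wells for full effect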
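Material: reconstituted apoptosome with Apaf-1, cytochrome c, caspase-9, procaspase-3, dATP / Buffer or medium: pH 7.5 Hepes buffer with CHAPS, BSA, DTT / Also added: cytochrome c with DEVD-Rh110 / Schedule: compound with Apaf-1, dATP, procaspase-3 30 min, then 50 min reaction, room temperature / Technique: rhodamine 110 fluorescence at Ex 480/Em 540 nm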
DNA FID counter – counter-screen for HCV NS3 helicase inhibitors: DNA intercalator displacement; DNA fluorescent intercalator displacement, fluorescence; inhibition, % at 7.9 µM; 290,000 tested, 0.17% active; in the data active = inhibition above about 37%;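 note: 0% = vehicle and 100% = reference compound; higher means more ethidium bromide displaced from hairpin DNA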
Apaf-1 inh conf2 – confirmation of Apaf-1 inhibitors; shares compounds with Apaf1 inhib; reconstituted apoptosome, caspase-3 DEVD-Rh110 fluorescence; inhibition, % at 20 µM; 1,800 tested, 25% active; AID 504614;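 active = mean inhibition of at least 40% at 20 µM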;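 note: plate controls were DMSO wells for no effect and DEVD-CHO caspase inhibitor control wells for full effect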
Rh110 quench – counter-screen for Apaf-1 inhibitors: fluorescence interference; shares compounds with Apaf1 inhib; Rh110 fluorescence interference, quenched caspase reaction; AID 504615; 1,800 tested, under 10 active; activation (fluorescence interference), % at 20 µM;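 active = signal rise of 40% or more at 20 µM, treated as a fluorescence artifact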
* = called active by the depositor; i = inactive; . = no result given; ! = not active in a repeat. The list is not random: actives were taken first. Their share in the collection is about 2.4%.

SMILES	UBC13 inh	TMEM16A act	TMEM16A inh	Apaf1 inhib	DNA FID counter	Apaf-1 inh conf2	Rh110 quench
CC(=O)[C@]1(O)Cc2c(O)c3c(c(O)c2[C@@H](O[C@H]2C[C@H](N)[C@H](O)[C@H](C)O2)C1)C(=O)c1ccccc1C3=O	-406.1	.	i	46.6*	.	15.2	-32.1
N#Cc1cc2ccc(N3CCOCC3)cc2cc1C#N	-29.7	i	i	82.2*	2.5	9.9	10.3
Cc1nnc(SCCCN2C(=O)c3ccccc3C2=O)o1	-3.0	i	i	-4.3	3.5	.	.
CCOC(=O)C1CCCN(C(=O)c2cccc(S(=O)(=O)N(C)c3c(C)n(C)n(-c4ccccc4)c3=O)c2)C1 (stereo not drawn)	25.6	i	i	49.1*	-31.4	32.8	6.7
O=C(OCc1ccccc1)N1C=CC2CC1c1c(Cl)cccc12 (stereo not drawn)	.	i	.	.	.	.	.
CN(C)CC/C=C1\c2ccccc2Sc2ccc(Cl)cc21	11.8	i	i	49.1*	17.9	15.5	5.5
CCOc1cc(/C=N/NC(=O)c2ccc(N(C)S(=O)(=O)c3ccccc3)cc2)ccc1OC	2.2	i	i	15.7	-33.3	.	.
CSCC[C@H](NC(=O)OC(C)(C)C)C(=O)N1CCC(C(=O)N[C@@H](C)C(=O)NC(C)c2ccccc2)CC1 (stereo partly drawn)	2.9	i	i	-1.9	-42.9	.	.
CCOC(=O)C1(CCc2ccccc2)CCN(Cc2ccc(O)cc2)CC1	14.5	i	i	7.0	17.4	.	.
CCN1CCN(C2=C(NS(=O)(=O)c3ccc(C)cc3)C(=O)c3ccccc3C2=O)CC1	-81.9	i	i	77.4*	7.9	34.9	4.3
CCOc1ccc(C(=O)OCC(=O)Nc2ccc(SC(F)F)cc2)cc1OCC	5.1	i	i	15.8	-4.4	.	.
CC(=O)N1CCN(C2=Nc3cccc4cccc2c34)CC1	-22.6	i	i	80.1*	6.8	5.9	-1.2
Cc1cc(=O)n(-c2ccc3ccccc3n2)[nH]1	-9.1	i	i	85.7*	-3.7	4.0	4.4
CCN(CC(=O)Nc1c(F)cccc1F)C(=O)CNC(=O)c1ccc2c(c1)OCO2	18.3	i	i	53.2*	-3.5	30.7	1.8
N/C(=N\OC(=O)CC1CCCCC1)c1ccc(Cl)cc1	1.0	i	i	14.5	-12.9	.	.
COC(=O)c1ccccc1-c1ccc(/C=C2\C(=O)N(c3ccccc3)N=C2c2ccccc2)o1	-41.4	i	i	62.3*	0.2	13.3	8.8
OCC[C@@H]1C[C@H](O)[C@@H](O)[C@]2(OCCc3ccccc32)O1	6.5	i	i	-9.3	-5.2	.	.
c1ccc(-c2cn3nc4c(nc3n2)CCCC4)cc1	-20.5	i	i	57.3*	-2.9	27.1	4.1
O=C1NC(c2ccc(-c3ccccc3[N+](=O)[O-])o2)C(C(=O)c2ccc(F)cc2)C(O)(C(F)(F)F)N1 (stereo not drawn)	-23.4	i	i	51.1*	-12.0	12.6	9.0
COCC(=O)N1CCCC(C(=O)c2ccc(-c3ccccc3)c(F)c2)C1 (stereo not drawn)	-2.6	i	i	15.3	-26.8	.	.
CN1CCc2cccc3c2[C@H]1Cc1ccc(O)c(O)c1-3	3.5	i	i	42.2*!	12.6	6.3	6.9
CCOc1c(N2CCOCC2)c(=O)c1=O	-1.8	i	i	-21.6	2.2	.	.
Cc1nc(N2CCOCC2)[nH]c(=O)c1C	-2.2	i	i	-2.3	4.9	.	.
COc1ccc(Cn2c(N)c(C#N)c3nc4ccccc4nc32)cc1	-18.8	i	i	50.4*	-14.2	12.2	0.0
C/C=C(\C)C(=O)NCCN1C2=NC[C@@H](C)N2C[C@H]1Cc1ccc(O)cc1	4.3	i	i	-3.6	2.4	.	.
CN(C=[N+](C)C)c1cccc2c1C(=O)c1ccccc1C2=O	-41.6	i	i	43.0*	8.2	21.2	13.2
CCOC(=O)c1ccc2ncc(C(=O)OCC)c(Nc3ccc(N4CCOCC4)cc3)c2c1	-7.1	i	i	36.9	-2.2	.	.
